Most compounds without a hit are left out; they make up all but 0.64% or so of the library.
PMI act hi M6P: human PMI activators, high substrate, primary screen, biochemical, fluorescence intensity, near-saturating mannose 6-phosphate; 190,000 tested, 0.34% active; Mannose-6-phosphate isomerase (Homo sapiens), P34949; activation factor at 20 µM; coupled PMI enzyme assay, resazurin fluorescence, 20 min; hits give high values; 1 = untreated enzyme, 0 = substrate-free blank; AID 1216, 2008;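 active = activation factor of 2 or more at 20 µM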
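Test system: human phosphomannose isomerase with PGI, G6PDH, diaphorase coupling enzymes / Doses: 20 µM compound, 1% DMSO / Times: enzyme reaction with compound 20 min at room temperature / Measured by: Diaphorase-driven resazurin-to-resorufin fluorescence, excitation 544, emission 590 nm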
TNAP inh hi DEA: human TNAP enzyme inhibitors, primary screen, biochemical, luminescent, high phosphate acceptor level, uHTS | 200,000 tested, 0.03% active | AID 1135, 2008 | purified TNAP, CDP-star luminescence, 1 M DEA | inhibition, % at 20 µM | Alkaline phosphatase, tissue-nonspecific isozyme (Homo sapiens), P05186;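 active = over 50% inhibition of tissue-nonspecific alkaline phosphatase at 20 µM in the single-dose screen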
Target sequence (P05186 whole entry, looked up): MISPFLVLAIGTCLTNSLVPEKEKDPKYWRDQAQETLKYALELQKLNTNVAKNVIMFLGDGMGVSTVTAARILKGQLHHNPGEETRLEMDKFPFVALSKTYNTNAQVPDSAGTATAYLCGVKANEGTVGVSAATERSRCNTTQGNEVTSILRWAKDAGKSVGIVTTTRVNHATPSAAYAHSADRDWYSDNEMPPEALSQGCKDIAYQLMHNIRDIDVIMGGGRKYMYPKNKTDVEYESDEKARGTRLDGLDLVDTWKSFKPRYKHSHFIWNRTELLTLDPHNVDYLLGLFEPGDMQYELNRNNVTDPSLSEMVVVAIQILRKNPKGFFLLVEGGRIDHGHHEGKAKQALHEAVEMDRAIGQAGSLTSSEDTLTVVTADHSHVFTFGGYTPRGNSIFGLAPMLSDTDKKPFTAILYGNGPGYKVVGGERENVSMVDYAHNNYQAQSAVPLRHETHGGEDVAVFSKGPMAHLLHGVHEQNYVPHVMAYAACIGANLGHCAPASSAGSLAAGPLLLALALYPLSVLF
TNAP act hi DEA: TNAP activators at high phosphate acceptor level, primary screen, biochemical, luminescence, uHTS; Alkaline phosphatase, tissue-nonspecific isozyme (Homo sapiens), P05186; purified TNAP, CDP-star luminescence, 1 M DEA, 30 min; hits give high values; 0 = EDTA background, 1 = DMSO-only activity; activation factor at 20 µM; 200,000 tested, under 10 active;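 active = activation factor at least 2 at 20 µM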
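Dosing: 20 µM single point. System: human TNAP. Amount: TNAP 1/800 final. Incubation: 30 min, room temperature. Read-out: TNAP activation factor scaled between EDTA and DMSO control wells. Signal: luminescence from CDP-star hydrolysis. Medium: 1 M DEA, pH 9.8, Mg2+, Zn2+. Control set: EDTA negative control, DMSO positive control.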
PMI activator: activators of human PMI, primary screen, biochemical, fluorescence intensity, near-Km mannose 6-phosphate | Mannose-6-phosphate isomerase (Homo sapiens), P34949 | purified human PMI, coupled resazurin fluorescence, 20 min; hits give high values; 1 = vehicle control, 0 substrate-free wells | activation factor at 20 µM | 190,000 tested, 0.005% active | AID 1214, 2008;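 active = activation factor of 2 or more at 20 µM, relative to plate controls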
TNAP inh noacc: human TNAP enzyme inhibitors, primary screen, biochemical, luminescent, no phosphate acceptor, uHTS; purified TNAP, CDP-star luminescence, 30 min; inhibition, % at 20 µM; 200,000 tested, 0.26% active;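 active = tissue-nonspecific alkaline phosphatase inhibition above about 50% at 20 µM in the single-dose screen, limit read from the data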
Numbers stand for hits; . = inactive.

SMILES	PMI act hi M6P	TNAP inh hi DEA	TNAP act hi DEA	PMI activator	TNAP inh noacc
O=C(NCc1cccs1)C1CCCN1C(=O)NC1CCCCC1 (stereo not drawn)	.	.	.	.	.
CC(C)c1ccc2nc3sc(C(=O)N4CCc5ccccc5C4)c(N)c3cc2c1	.	.	.	.	.
Cc1ccc(N2C(=O)C3C(C2=O)C(C(=O)c2ccc(Cl)cc2)N2CCCC32)cc1 (stereo not drawn)	2	.	.	.	.
COc1cccc(OC)c1C(=O)N=c1sc2cc(S(C)(=O)=O)ccc2n1C	.	.	.	.	.
O=C(COC(=O)c1ccc2ccccc2n1)Nc1cccc(S(=O)(=O)NC2=NCCCCC2)c1	.	.	2	.	.
CN(C)c1ccc(/C=C(\C#N)C(=O)Nc2nc3c(s2)CCN(Cc2ccccc2)C3)cc1	.	.	.	.	55.4
Nc1nc(SCC(=O)N2CCc3ccccc32)[nH]c(=O)c1-c1ccccc1	.	.	.	.	66
CC(=O)NS(=O)(=O)c1ccc(NC(=O)/C=C/c2ccc(C)o2)cc1	.	.	.	.	.
Nc1nc(SCC(=O)N2CCCC2)[nH]c(=O)c1-c1ccccc1	.	.	.	.	.
CCC(C)OC(=O)C1=C(C)O[C@]23OC(N)=C(C#N)[C@]12C(=O)c1ccccc13 (stereo partly drawn)	.	.	.	.	.
COC(=O)c1ccc(S(=O)(=O)N2CCCCCC2)cc1	.	.	.	.	.
O=C(NC1CC1)C1=C[C@H](C2CC2)C[C@H](OCCCCO)O1	.	.	.	.	.
Cc1cc(C)c2c(N)c(C(=O)N3CCc4ccccc4C3)sc2n1	2	.	.	.	.
CC1=NN(c2ccc(Cl)cc2)C(=O)C1	.	.	.	.	.
Cc1c(C(=O)O)c(=O)n(-c2ccccc2)n1-c1ccccc1	.	.	.	.	.
CN(C)C(=O)c1cn(-c2ccccc2)nc1-c1cc2ccccc2o1	2.5	.	.	.	.
CCc1n[nH]c2c1/C(=N/O)CCC2	.	.	.	.	.
CCN(CCCNC(=O)Cn1cc2c(n1)CCCC2)c1cccc(C)c1	.	.	.	.	.
Cc1[nH]nc2c1C(=O)CC(C)(C)C2	.	.	.	.	55.4
COc1cc(/C=C2\SC(=O)N(CCNC(=O)c3cnc(C)cn3)C2=O)cc(OC)c1OC	.	.	.	.	.
CC(C)(C)C1CCC(=NNC(=S)NCc2ccccc2)CC1 (stereo not drawn)	2	.	.	.	.
CC1(C)Cc2[nH]c(=S)c(C#N)cc2CO1	.	.	.	.	.
COC(=O)c1ccc(NC(=O)Cn2nc(C)cc2C)cc1	.	.	.	.	.
Oc1[nH]c2ccccc2c1OCc1ccncc1	.	.	.	.	.
CN=c1scc(-c2ccc(F)cc2)n1/N=C/c1ccc(O)c(O)c1	.	.	.	.	70
SMILES	PMI act hi M6P	TNAP inh hi DEA	TNAP act hi DEA	PMI activator	TNAP inh noacc
CCOc1cc(/C=C2/SC(=S)N(CC3CCCO3)C2=O)ccc1O (stereo not drawn)	.	52	.	.	.
CNS(=O)(=O)c1ccc2c(c1)oc(=O)c1cc(S(=O)(=O)NC)ccc12	.	.	.	.	.
CSc1sc2ccccc2[n+]1CCCS(=O)(=O)[O-]	2	.	.	.	.
CCC(C)(C)C1CCC(=NNC(=S)Nc2ccccc2)CC1 (stereo not drawn)	2.3	.	.	.	.
O=C(CN1CCCc2ccccc21)NC(=O)NC1CCCCC1	.	.	.	.	.
Oc1ccc(C2=Nn3c(nnc3-c3ccco3)SC2)cc1O	.	.	.	.	91.0
CSCSC1=C(C#N)C(c2ccc(Cl)cc2)C(C(C)=O)=C(C)N1 (stereo not drawn)	2.1	.	.	.	.
CCOC(=O)C(=NC(C)CC)NNc1ccc(Br)cc1 (stereo not drawn)	2.7	.	.	.	.
Cc1cccc2cc(CN(Cc3ccco3)C(=O)N3CCCC3)c(=O)[nH]c12	.	.	.	.	.
C/C(=N\Nc1cccc(C(F)(F)F)c1)c1ccc(O)cc1	2.1	.	.	.	.
CCOC(=O)c1cc2c(=O)n3ccccc3nc2n(CCOC)c1=NC(=O)c1ccncc1	.	.	.	.	.
CCOC(=O)c1cc2c(=O)n3ccccc3nc2n(C(C)C)c1=NC(=O)c1ccncc1	2.2	.	.	.	.
Cc1[nH]nc2c1/C(=N\O)CC(C)(C)C2	.	.	.	.	.
O=C1CC(/C=C/c2ccncc2)=Nc2ccccc2N1	2.1	.	.	.	.
O=c1oc2ccccc2cc1-c1ccccc1	.	.	.	.	.
OCCCC1CCCN(Cc2cn[nH]c2-c2ccc(F)cc2F)C1 (stereo not drawn)	.	.	.	.	52.7
CCOC(=O)Cc1cc(=O)n2[nH]c(-c3ccc(Cl)cc3)cc2n1	.	.	.	.	.
CC1=NN(c2ccccc2)C(=O)/C1=C/C=C/C=C/N(C)C	.	55.1	.	.	.
Cc1c(N/N=C(\C#N)C(=O)c2ccccc2)c(=O)n(-c2ccccc2)n1C	2.1	.	.	.	.
COc1ccc(C2=Nn3c(nnc3-c3ccco3)SC2)cc1	.	.	.	.	.
NC(=O)C1CCN(C(=O)CN2CCCc3ccccc32)CC1	2	.	.	.	.
O=C(C[n+]1ccc(C(=O)N/N=C/c2ccc(O)cc2)cc1)c1ccccc1	.	.	.	.	51.1
C/C(N)=C(/C#N)C(=O)CSc1n[nH]c(-c2cccs2)n1	.	.	.	.	62.4
CC1=NN(c2ccc(C)cc2)C(=O)/C1=C\C=C\c1ccccc1	.	.	.	.	.
O=C1NC(=Nc2ccccc2)S/C1=C\C=C\c1ccco1	.	.	.	.	56.1
SMILES	PMI act hi M6P	TNAP inh hi DEA	TNAP act hi DEA	PMI activator	TNAP inh noacc
COc1ccc(NC(=O)CSc2nc3ncccc3[nH]2)cc1OC	.	.	.	.	.
CCN(CC1COc2ccccc2O1)C(=S)NCCCN(C)C (stereo not drawn)	.	.	.	.	.
COc1ccc(-c2csc(CCN3N=C(C)CC3=O)n2)cc1	2.1	.	.	.	.
CC(C)(C)N/N=C/c1c(O)n(-c2ccc(Cl)cn2)c(=O)c2ccccc12	2.5	.	.	.	.
O=C(N/N=C/c1ccncc1)c1cccc(NC(=O)c2ccc(Cl)cc2)c1	2.4	.	.	.	.
C/C(=N\NC(=O)c1cccc(N/N=C(\C)c2ccncc2)c1)c1ccncc1	2.5	.	.	.	.

Screening results as filed in PubChem BioAssay.
